Results on twelve compounds are retold here after ChEMBL document CHEMBL4396903, “Chain-Shortened Myostatin Inhibitory Peptides Improve Grip Strength in Mice” (ACS Med Chem Lett, 2019).

Activity calls are given as the source filed them. The calls are words filed in the database; no cut-off is given here. Square brackets hold non-standard residues; d marks the D form. Peptide text beside a SMILES is read from it. * marks the point of attachment. Acetyl(2-naphthyloxy) = O=C(COc1ccc2ccccc2c1)*; Chg = N[C@H](C(=O)O)C1CCCCC1

In test [1] the test system is Mus musculus. As to the kind of experiment: In vivo induction of muscular hypertrophy in im dosed C57BL/6 mouse assessed as increase in gastrocnemius muscle fiber size administered on 0 and 14 day and measured on day 42 by hematoxylin and eosin staining based assay. The format is functional, organism-based.
In test [2] the test system is Mus musculus. The experiment in a line: In vivo induction of muscular hypertrophy in im dosed mdx mouse assessed as increase in gastrocnemius muscle fiber size administered on 0 and 14 day and measured on day 42 by hematoxylin and eosin staining based assay. It is filed as functional, organism-based. Summed up: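 Male mdx mice aged 5 weeks received intramuscular injections, with saline-injected controls. Gastrocnemius fiber size was assessed histologically by hematoxylin and eosin staining.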

For test [3], the target named is Growth/differentiation factor 8 (Homo sapiens) (UniProt O14793). The experiment in a line: Inhibition of myostatin (unknown origin) expressed in HEK293 cells at 0.3 uM incubated for 4 hrs by dual luciferase reporter gene assay. The format is cell-based. In short, it runs like this: (§1)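 Luciferase reporter assay of myostatin inhibition in HEK293 cells. Peptides were prepared as 3 mM DMSO stocks, then tested at a single final concentration (10, 3 or 0.3 μM). Results are given as mean ± SD (n = 3).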
Sequence of Growth/differentiation factor 8 (Homo sapiens) (O14793 267-375 limits assumed): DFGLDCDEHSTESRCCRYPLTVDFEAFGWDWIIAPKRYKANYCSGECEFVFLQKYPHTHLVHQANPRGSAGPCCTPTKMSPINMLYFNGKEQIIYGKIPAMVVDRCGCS

Test [4] shares this target. As to the kind of experiment: Inhibition of myostatin (unknown origin) expressed in HEK293 cells at 10 uM incubated for 4 hrs by dual luciferase reporter gene assay. The format is cell-based. In short, it runs like this:
as §1
(In general: A reporter such as luciferase makes a cellular process visible.)

Test [5] has as its system Mus musculus. The experiment in a line: In vivo induction of muscular hypertrophy in mdx mouse assessed as increase in muscle function at 30 nmol, im administered on 0 and 14 day and measured on day 42 by grip strength meter method relative to control. The format is functional.
In test [6] the test system is Mus musculus. As to the kind of experiment: In vivo induction of muscular hypertrophy in mdx mouse assessed as hind limb strength at 30 nmol, im administered on 0 and 14 day and measured on day 42 by grip strength meter method (reference value: 4.41 +/- 0.31 Kg). It is filed as functional.
Test [7] has as its system Mus musculus. The experiment in a line: In vivo induction of muscular hypertrophy in mdx mouse assessed as increase in weight of TA muscles at 30 nmol, im administered on 0 and 14 day and measured on day 42 by relative to control. It is filed as functional.

Turning to H-WYIRWIKIQIWSKLRL-NH2, the outcome with Mus musculus [1] and with Mus musculus [2] was Active. The inhibition result in test [3] is “Active”.

Consider `CC[C@H](C)[C@H](NC(=O)[C@H](CCCNC(=N)N)NC(=O)[C@H](CO)NC(=O)[C@H](Cc1ccc(O)cc1)NC(=O)[C@H](CCCNC(=N)N)NC(=O)[C@@H](NC(=O)[C@H](CC(N)=O)NC(=O)[C@H](CCC(N)=O)NC(=O)[C@H](CCCNC(=N)N)NC(=O)COc1ccc2ccccc2c1)[C@@H](C)O)C(=O)N[C@@H](CCC(=O)O)C(=O)N[C@@H](Cc1c[nH]c2ccccc12)C(=O)N[C@H](C(=O)N[C@@H](CCCCN)C(=O)N[C@H](C(=O)N[C@@H](CCC(N)=O)C(=O)N[C@H](C(=O)N[C@H](C(=O)N[C@@H](CO)C(=O)N[C@@H](CCCCN)C(=O)N[C@@H](CC(C)C)C(=O)N[C@@H](CCCNC(=N)N)C(=O)N[C@@H](CC(C)C)C(N)=O)[C@@H](C)CC)[C@@H](C)CC)[C@@H](C)CC)[C@@H](C)CC` ({Acetyl(2-naphthyloxy)}-RQNTRYSRIEWIKIQIISKLRL-NH2), for which the result in the test with Mus musculus [1] was Active.

On to H-WYFRWIKIQIWSKLRL-NH2, for which, in test [3], the inhibition entry is “Active”.

On to H-SRIEWIKIQIISKLRL-NH2, for which, in test [4], the inhibition result was “Active”.

Turning to H-SRIEWIKIQIWSKLRL-NH2, the inhibition result in test [4] was “Active”.

On to H-WYIEAIKIQILSKLRL-NH2, for which the inhibition result in test [4] is “Active”.

As for `CC[C@H](C)[C@H](NC(=O)[C@H](CCC(N)=O)NC(=O)[C@@H](NC(=O)[C@H](CCCCN)NC(=O)[C@@H](NC(=O)[C@H](Cc1c[nH]c2ccccc12)NC(=O)[C@H](CCCNC(=N)N)NC(=O)[C@@H](NC(=O)[C@H](Cc1ccc(O)cc1)NC(=O)[C@@H](N)Cc1c[nH]c2ccccc12)[C@@H](C)CC)[C@@H](C)CC)C1CCCCC1)C(=O)N[C@@H](Cc1c[nH]c2ccccc12)C(=O)N[C@@H](CO)C(=O)N[C@@H](CCCCN)C(=O)N[C@H](C(=O)N[C@@H](CCCNC(=N)N)C(=O)N[C@@H](CC(C)C)C(N)=O)C1CCCCC1`, in test [3], the inhibition result is “Active”.

Take `CC[C@H](C)[C@H](NC(=O)[C@H](CCC(N)=O)NC(=O)[C@@H](NC(=O)[C@H](CCCCN)NC(=O)[C@@H](NC(=O)[C@H](Cc1c[nH]c2ccccc12)NC(=O)[C@H](CCCNC(=N)N)NC(=O)[C@@H](NC(=O)[C@H](Cc1ccc(O)cc1)NC(=O)[C@@H](N)Cc1c[nH]c2ccccc12)[C@@H](C)CC)[C@@H](C)CC)C1CCCCC1)C(=O)N[C@@H](Cc1c[nH]c2ccccc12)C(=O)N[C@@H](CO)C(=O)N[C@@H](CCCCN)C(=O)N[C@@H](CC(C)C)C(=O)N[C@@H](CCCNC(=N)N)C(=O)N[C@@H](CC(C)C)C(N)=O` (H-WYIRWIK[Chg]QIWSKLRL-NH2): in test [3], the inhibition result is “Active”.

`CC[C@H](C)[C@H](NC(=O)[C@H](CCC(N)=O)NC(=O)[C@@H](NC(=O)[C@H](CCCCN)NC(=O)[C@@H](NC(=O)[C@@H](Cc1c[nH]c2ccccc12)NC(=O)[C@H](CCCNC(=N)N)NC(=O)[C@@H](NC(=O)[C@H](Cc1ccc(O)cc1)NC(=O)[C@@H](N)Cc1c[nH]c2ccccc12)[C@@H](C)CC)[C@@H](C)CC)C1CCCCC1)C(=O)N[C@@H](Cc1c[nH]c2ccccc12)C(=O)N[C@@H](CO)C(=O)N[C@@H](CCCCN)C(=O)N[C@H](C(=O)N[C@@H](CCCNC(=N)N)C(=O)N[C@@H](CC(C)C)C(N)=O)C1CCCCC1`: the Activity came out at 130% with Mus musculus [5], 5.92 kg/kg in the test with Mus musculus [6] and 114% in the test with Mus musculus [7].

For `CC[C@H](C)[C@H](NC(=O)[C@H](CCC(N)=O)NC(=O)[C@@H](NC(=O)[C@H](CCCCN)NC(=O)[C@@H](NC(=O)[C@H](Cc1c[nH]c2ccccc12)NC(=O)[C@H](CCCNC(=N)N)NC(=O)[C@@H](NC(=O)[C@H](Cc1ccc(O)cc1)NC(=O)[C@@H](N)Cc1c[nH]c2ccccc12)[C@@H](C)CC)[C@@H](C)CC)[C@@H](C)CC)C(=O)N[C@@H](Cc1c[nH]c2ccccc12)C(=O)N[C@@H](CO)C(=O)N[C@@H](CCCCN)C(=O)N[C@H](C(=O)N[C@@H](CCCNC(=N)N)C(=O)N[C@@H](CC(C)C)C(N)=O)C1CCCCC1` (H-WYIRWIKIQIWSK[Chg]RL-NH2), in test [3], the inhibition entry was “Active”.

With H-SRIEAIKIQILSKLRL-NH2, in test [4], the inhibition result was “inactive”.

As to H-WYIRWIKIQFWSKLRL-NH2, the inhibition entry in test [3] was “Active”.
